Converted amounts (≈) assume the structure as drawn.
How the values were obtained:
L1210 = experiment: Compound was evaluated for inhibition dose required to inhibit the growth of L1210 cells in culture.; format: functional; details: Mus musculus, read-out: ID50 (the source's name)
Thymidylate synthase = Thymidylate synthase (Mus musculus, UniProt P07607); experiment: Inhibitory concentration of compound to inhibit Thymidylate synthase (TS) in L1210 cells at conc. of 200 uM; format: cell-based
Outline: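 Partially purified thymidylate synthase from L1210 leukemia cells; the enzyme assay used (±)-5,10-methylenetetrahydrofolate (5,10-CH2-FH4) cofactor at 200 μM.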

[1] = Solubility at pH 5; format: physicochemical; details: buffer
Outline: (§1)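 Run at 18 °C in 0.01 M potassium phosphate buffer. A saturated suspension was brought to pH 7.4 with 5 M KOH, held overnight, filtered through 0.22 µm, readjusted and refiltered. For pH 5.0, part of the filtrate was acidified with phosphoric acid and refiltered, then diluted with pH 5.0 buffer if opalescent. Samples were diluted in 0.1 M NaOH and concentration read by UV absorbance at 301.5 nm.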

[2] = Solubility at pH 7.4; format: physicochemical; details: buffer; outline: as §1

Chain of Thymidylate synthase (P07607 whole entry): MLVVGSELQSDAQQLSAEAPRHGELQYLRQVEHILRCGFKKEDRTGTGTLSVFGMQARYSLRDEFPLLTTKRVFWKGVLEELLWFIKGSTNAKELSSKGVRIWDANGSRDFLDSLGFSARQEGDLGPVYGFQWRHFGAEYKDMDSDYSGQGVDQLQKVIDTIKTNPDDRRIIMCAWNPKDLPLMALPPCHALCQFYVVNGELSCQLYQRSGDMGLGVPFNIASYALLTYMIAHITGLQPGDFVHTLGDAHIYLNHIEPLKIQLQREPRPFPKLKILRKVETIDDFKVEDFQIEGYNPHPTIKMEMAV

Compound | IC50 (L1210) | IC50 (Thymidylate synthase) | solubility [1] | solubility [2]
C=CCN(Cc1ccc2nc(N)nc(O)c2c1)c1ccc(C(=O)NC(CCC(=O)O)C(=O)O)cc1 (stereo not drawn) | 6000 nM | 280 nM | – | –
CCN(Cc1ccc2ncnc(O)c2c1)c1ccc(C(=O)NC(CCC(=O)O)C(=O)O)cc1 (stereo not drawn) | 2700 nM | – | – | –
CN(Cc1ccc2nc(N)nc(O)c2c1)c1ccc(C(=O)NC(CCC(=O)O)C(=O)O)cc1 (stereo not drawn) | 4500 nM | 360 nM | – | –
CN(Cc1ccc2ncnc(O)c2c1)c1ccc(C(=O)NC(CCC(=O)O)C(=O)O)cc1 (stereo not drawn) | 900 nM | 1060 nM | – | –
C=CCN(Cc1ccc2ncnc(O)c2c1)c1ccc(C(=O)NC(CCC(=O)O)C(=O)O)cc1 (stereo not drawn) | 2500 nM | 1120 nM | – | –

Continued by falling IC50 (L1210), values first:

IC50 (L1210) | IC50 (Thymidylate synthase) | solubility [1] | solubility [2] | Compound
9000 nM | – | – | – | CCN(Cc1ccc2nc(N)nc(O)c2c1)c1ccc(C(=O)NC(CCC(=O)O)C(=O)O)cc1 (stereo not drawn)
3400 nM | – | 8.6 µg/mL (≈ 18 µM) | 312 µg/mL (≈ 653 µM) | C#CCN(Cc1ccc2[nH]c(N)nc(=O)c2c1)c1ccc(C(=O)NC(CCC(=O)O)C(=O)O)cc1 (stereo not drawn)
2700 nM | – | – | – | Nc1nc(O)c2cc(CNc3ccc(C(=O)NC(CCC(=O)O)C(=O)O)cc3)ccc2n1 (stereo not drawn) [DIDEAZAFOLATE]
400 nM | – | 43 µg/mL (≈ 93 µM) | > 107000 µg/mL | C#CCN(Cc1ccc2ncnc(O)c2c1)c1ccc(C(=O)NC(CCC(=O)O)C(=O)O)cc1 (stereo not drawn)
400 nM | – | – | – | O=C(O)CCC(NC(=O)c1ccc(NCc2ccc3ncnc(O)c3c2)cc1)C(=O)O (stereo not drawn)
